The source made the active and inactive calls.

The target in this assay is Virion infectivity factor (Human immunodeficiency virus type 1 group M subtype B (isolate NY5)(HIV-1)) (UniProt P12504). Description: Antagonist activity against HIV-1 Vif in human MT4 cells assessed as inhibition of viral infection at 50 uM measured after 16 hrs by cell-based assay. To be noted: Human immunodeficiency virus 1. The gist of the method: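 Antiviral activity was measured against wild-type HIV-1 in permissive MT-4 cells as a Vif-specificity counter-screen. RN-18 was the positive control, and cells cultured without inhibitor were the negative control. "No activity" means no inhibition at 50 µM.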
Chain of Virion infectivity factor (Human immunodeficiency virus type 1 group M subtype B (isolate NY5)(HIV-1)) (P12504 whole entry): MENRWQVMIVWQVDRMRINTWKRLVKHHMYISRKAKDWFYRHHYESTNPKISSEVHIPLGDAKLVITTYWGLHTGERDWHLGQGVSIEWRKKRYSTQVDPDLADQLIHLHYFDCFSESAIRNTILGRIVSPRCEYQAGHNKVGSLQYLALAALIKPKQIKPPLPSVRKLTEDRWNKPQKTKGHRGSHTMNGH
`COc1ccc(Sc2ccccc2-c2cn(-c3cccc(OC)c3OC)nn2)cc1`: the result was inactive. As for `COc1cccc(OC)c1-n1cc(-c2ccccc2S(=O)(=O)c2ccc(N)cc2)nn1`, the entry is “inactive”; as for `COc1cccc(F)c1-n1cc(-c2ccccc2S(=O)(=O)c2ccc(C(=O)O)cc2)nn1`, “inactive”; as for `COc1ccccc1-n1cc(-c2ccccc2S(=O)(=O)c2ccc(C(F)(F)F)cc2)nn1`, “inactive”. With `COc1ccc(S(=O)(=O)c2ccccc2-c2cn(-c3ccccc3OC)nn2)cc1` the entry was “inactive”. As for `COc1cccc(OC)c1-n1cc(-c2ccccc2S(=O)(=O)c2ccc([N+](=O)[O-])cc2)nn1`, the entry is “inactive”; as for `COc1cccc(OC)c1-n1cc(-c2ccccc2Sc2ccc(N)cc2)nn1`, “inactive”.

For the compound `COc1cccc(F)c1-n1cc(-c2ccccc2S(=O)(=O)c2ccc(N)cc2)nn1`, the result was inactive. As for `COc1cccc(-n2cc(-c3ccccc3S(=O)(=O)c3ccc(C(F)(F)F)cc3)nn2)c1OC`, the entry is “inactive”; as for `COc1ccc(Sc2ccccc2-c2cn(-c3cc(OC)ccc3OC)nn2)cc1`, “inactive”; as for `COc1ccc(OC)c(-n2cc(-c3ccccc3Sc3ccc(C(=O)O)cc3)nn2)c1`, “inactive”. In the case of `COc1cccc(F)c1-n1cc(-c2ccccc2Sc2ccc(C(=O)O)cc2)nn1`, the result was inactive.

With `COc1ccccc1-n1cc(-c2ccccc2Sc2ccc(N)cc2)nn1`, the outcome was inactive. As for `COc1ccc(OC)c(-n2cc(-c3ccccc3S(=O)(=O)c3ccc(C(F)(F)F)cc3)nn2)c1`, the entry is “inactive”; as for `COC(=O)c1ccc(Sc2ccccc2-c2cn(-c3c(F)cccc3OC)nn2)cc1`, “inactive”; as for `COc1ccc(-n2cc(-c3ccccc3Sc3ccc([N+](=O)[O-])cc3)nn2)c(OC)c1`, “inactive”. Regarding `COc1ccc(Sc2ccccc2-c2cn(-c3ccc(OC)cc3OC)nn2)cc1`, the outcome was inactive. With `COc1ccc(-n2cc(-c3ccccc3Sc3ccc(N)cc3)nn2)c(OC)c1`, the outcome was inactive. With `COC(=O)c1ccc(Sc2ccccc2-c2cn(-c3ccccc3OC)nn2)cc1` the entry was “inactive”. As for `COc1cccc(-n2cc(-c3ccccc3Sc3ccc(C(F)(F)F)cc3)nn2)c1OC`, the entry is “inactive”; as for `COc1ccc(OC)c(-n2cc(-c3ccccc3Sc3ccc(C(F)(F)F)cc3)nn2)c1`, “inactive”; as for `COc1cccc(OC)c1-n1cc(-c2ccccc2Sc2ccc(C(F)(F)F)cc2)nn1`, “inactive”. With `COc1ccc(-n2cc(-c3ccccc3Sc3ccc(C(F)(F)F)cc3)nn2)c(OC)c1`, the result was inactive. Turning to `COc1ccc(-n2cc(-c3ccccc3S(=O)(=O)c3ccc(C(F)(F)F)cc3)nn2)c(OC)c1`, the result was inactive. Turning to `COC(=O)c1ccc(S(=O)(=O)c2ccccc2-c2cn(-c3ccccc3OC)nn2)cc1`, the result was inactive. As for `COc1cccc(OC)c1-n1cc(-c2ccccc2Sc2ccc(C(=O)O)cc2)nn1`, the entry is “inactive”; as for `COc1ccc(S(=O)(=O)c2ccccc2-c2cn(-c3c(OC)cccc3OC)nn2)cc1`, “inactive”; as for `COc1cccc(F)c1-n1cc(-c2ccccc2Sc2ccc(N)cc2)nn1`, “inactive”.

In the case of `COc1cccc(OC)c1-n1cc(-c2ccccc2S(=O)(=O)c2ccc(C(F)(F)F)cc2)nn1`, the result was inactive. `COc1ccc(S(=O)(=O)c2ccccc2-c2cn(-c3cc(OC)ccc3OC)nn2)cc1`: the result was inactive. For `COc1cccc(F)c1-n1cc(-c2ccccc2S(=O)(=O)c2ccc([N+](=O)[O-])cc2)nn1`, the result was inactive. With `COc1ccc(Sc2ccccc2-c2cn(-c3ccccc3OC)nn2)cc1` the entry was “inactive”; with `COc1ccc(S(=O)(=O)c2ccccc2-c2cn(-c3cccc(OC)c3OC)nn2)cc1`, “inactive”.

The values are drawn from ChEMBL document CHEMBL4431339, “1,2,3-Triazoles as Amide Bioisosteres: Discovery of a New Class of Potent HIV-1 Vif Antagonists” (J Med Chem, 2016).
